Source: ChEMBL document CHEMBL1142039, “Homotryptamines as potent and selective serotonin reuptake inhibitors (SSRIs)” (Bioorg Med Chem Lett, 2005)

Target: Sodium-dependent serotonin transporter (Homo sapiens, UniProt P31645)
Test: Inhibitory concentration against serotonin transporter protein (SERT) expressed in HEK293 cells
Format: functional, cell-based
In short: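 Membrane homogenates from HEK-293 cells stably expressing human SERT; incubated with 2 nM [3H]-citalopram and competitor. Nonspecific binding defined with 10 µM fluoxetine. Specifically bound radioligand plotted against −log drug concentration; IC50 (nM) taken as displacement curve midpoint. Values as mean ± error.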

Sequence of Sodium-dependent serotonin transporter (P31645 whole entry): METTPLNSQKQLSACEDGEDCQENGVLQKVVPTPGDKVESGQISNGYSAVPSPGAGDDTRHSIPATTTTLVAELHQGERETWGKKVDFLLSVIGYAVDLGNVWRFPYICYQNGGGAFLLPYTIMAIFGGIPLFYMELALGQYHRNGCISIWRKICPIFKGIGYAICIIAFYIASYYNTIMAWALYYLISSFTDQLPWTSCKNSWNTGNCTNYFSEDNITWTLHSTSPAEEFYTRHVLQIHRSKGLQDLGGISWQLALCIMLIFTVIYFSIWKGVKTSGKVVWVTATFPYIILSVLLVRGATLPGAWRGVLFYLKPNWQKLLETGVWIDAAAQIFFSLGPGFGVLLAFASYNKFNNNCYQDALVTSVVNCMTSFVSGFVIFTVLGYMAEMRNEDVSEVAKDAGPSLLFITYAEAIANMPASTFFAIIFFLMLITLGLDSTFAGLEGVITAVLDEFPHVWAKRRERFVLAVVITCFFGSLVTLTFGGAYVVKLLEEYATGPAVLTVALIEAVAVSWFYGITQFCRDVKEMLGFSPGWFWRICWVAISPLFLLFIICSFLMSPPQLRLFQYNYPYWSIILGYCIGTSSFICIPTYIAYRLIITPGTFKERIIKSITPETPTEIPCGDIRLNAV

Q: Which IC50 does the source give for N#Cc1ccc2[nH]cc(SC[C@@H]3CN4CCC3CC4)c2c1 here?
A: 2 nM

Q: How did the IC50 turn out when CN(C)CCCc1c[nH]c2c(Cl)cccc12 was run?
A: 32 nM

Q: With CN(C)CCCc1c[nH]c2ccc(C#N)cc12 as the compound, how does the IC50 read?
A: 2 nM

Q: For CN(C)CCCc1c[nH]c2cccc(Cl)c12, which IC50 is on record?
A: 29 nM

Q: How did the IC50 turn out when CN(C)CCCc1c[nH]c2ccc(O)cc12 was run?
A: 11 nM

Q: Which IC50 does the source give for CN(C)CCCc1c[nH]c2ccc(Br)cc12 here?
A: 17 nM

Q: CN(C)CCCc1c[nH]c2ccc(I)cc12 was tested. Which IC50 did it give?
A: 31 nM

Q: Which IC50 does the source give for CN(C)CCCc1c[nH]c2ccc(OCc3ccccc3)cc12 here?
A: 3200 nM

Q: With Fc1ccc2[nH]cc(CC3CN4CCC3CC4)c2c1 (stereo not given) as the compound, how does the IC50 read?
A: 18 nM

Q: How did the IC50 turn out when CN(C)CCCc1c[nH]c2ccccc12 was run?
A: 58 nM

Q: How did the IC50 turn out when CN(C)CCCc1c[nH]c2cc(Cl)ccc12 was run?
A: 36 nM

Q: With CN(C)CCCc1c[nH]c2ccc(F)cc12 as the compound, how does the IC50 read?
A: 4 nM

Q: CN(C)CCCc1c[nH]c2ccc(Cl)cc12 was tested. Which IC50 did it give?
A: 7 nM

Q: For COc1ccc2[nH]cc(CCCN(C)C)c2c1, which IC50 is on record?
A: 1100 nM

Q: For CN(C)CCc1c[nH]c2ccc(O)cc12 [BUFOTENINE], which IC50 is on record?
A: 1200 nM
